Legend:
[1] = tested on: MT4; test: Antiproliferative activity against human MT4 cells assessed as reduction of growth by MTT assay; assay type: functional, cell-based
Method in brief: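 MT-4 lymphoblastoid T cells (ATCC) in RPMI 1640 with 10% FCS, penicillin/streptomycin, checked for mycoplasma. 1 × 10⁴ mock-infected cells per well with serial dilutions from a 100 mM DMSO stock. Incubated 4 days at 37 °C, viable cells counted by MTT. IC50 versus untreated controls by linear regression. Mean of three separate experiments.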

[2] = tested on: HL-60(TB); test: Growth inhibition of human HL-60(TB) cells after 48 hrs by sulforhodamine B assay; assay type: functional; conditions: HL-60, 48 h
Method in brief: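 NCI 60-cell-line screen protocol: cells exposed to compound at five 10-fold dilutions from 10^-4 to 10^-8 M for the last 48 h of a 72 h incubation. Sulforhodamine B protein assay estimated viability/growth. GI50 (50% growth inhibition) derived; where not reached or exceeded, reported as greater or less than the highest or lowest concentration tested.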

[3] = tested on: MOLT-4; test: Growth inhibition of human MOLT4 cells after 48 hrs by sulforhodamine B assay; assay type: functional; conditions: MOLT-4, 48 h
Method in brief: (§1)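 NCI screen panel. Five 10-fold concentrations from 10^-4 to 10^-8 M. Exposure for the last 48 h of a 72 h incubation. Growth estimated by sulforhodamine B protein assay. GI50 is the concentration giving 50% growth inhibition. Where that level was not reached or was exceeded, the value is given as above or below the highest or lowest concentration tested.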

[4] = Growth inhibition of human […] cells after 48 hrs by sulforhodamine B assay; assay type: functional; method in brief: as §1
[5] = tested on: A549; test: Growth inhibition of human A549 cells after 48 hrs by sulforhodamine B assay; assay type: functional; conditions: A549, 48 h; method in brief: as §1
[6] = tested on: HOP-92; test: Growth inhibition of human HOP92 cells after 48 hrs by sulforhodamine B assay; assay type: functional; conditions: HOP-92, 48 h; method in brief: as §1
[7] = tested on: NCI-H226; test: Growth inhibition of human NCI-H226 cells after 48 hrs by sulforhodamine B assay; assay type: functional; conditions: NCI-H226, 48 h; method in brief: as §1
[8] = tested on: NCI-H23; test: Growth inhibition of human NCI-H23 cells after 48 hrs by sulforhodamine B assay; assay type: functional; conditions: NCI-H23, 48 h; method in brief: as §1
[9] = tested on: NCI-H322M; test: Growth inhibition of human NCI-H322M cells after 48 hrs by sulforhodamine B assay; assay type: functional; method in brief: as §1
[10] = tested on: NCI-H460; test: Growth inhibition of human NCI-H460 cells after 48 hrs by sulforhodamine B assay; assay type: functional; conditions: NCI-H460, 48 h; method in brief: as §1
[11] = tested on: COLO 205; test: Growth inhibition of human COLO205 cells after 48 hrs by sulforhodamine B assay; assay type: functional; conditions: COLO 205, 48 h; method in brief: as §1
[12] = tested on: HCT-116; test: Growth inhibition of human HCT116 cells after 48 hrs by sulforhodamine B assay; assay type: functional; conditions: HCT-116, 48 h; method in brief: as §1
[13] = tested on: HCT-15; test: Growth inhibition of human HCT15 cells after 48 hrs by sulforhodamine B assay; assay type: functional; conditions: HCT-15, 48 h; method in brief: as §1
[14] = tested on: HT-29; test: Growth inhibition of human HT-29 cells after 48 hrs by sulforhodamine B assay; assay type: functional; conditions: HT-29, 48 h; method in brief: as §1
[15] = tested on: SW-620; test: Growth inhibition of human SW620 cells after 48 hrs by sulforhodamine B assay; assay type: functional; conditions: SW-620, 48 h
Method in brief: (§2)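 NCI in vitro panel screen. Compounds tested at five 10-fold dilutions, 10^-4 to 10^-8 M. Cells in 96-well plates were exposed for the last 48 h of a 72 h incubation. Viability/growth was read by sulforhodamine B protein assay. GI50 is the concentration giving 50% growth inhibition. Values beyond the tested range are reported as greater or less than the maximum or minimum concentration.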

[16] = tested on: SF-268; test: Growth inhibition of human SF268 cells after 48 hrs by sulforhodamine B assay; assay type: functional; conditions: SF-268, 48 h; method in brief: as §1
[17] = tested on: SF-295; test: Growth inhibition of human SF295 cells after 48 hrs by sulforhodamine B assay; assay type: functional; conditions: SF-295, 48 h; method in brief: as §1
[18] = tested on: SF-539; test: Growth inhibition of human SF539 cells after 48 hrs by sulforhodamine B assay; assay type: functional; conditions: SF-539, 48 h; method in brief: as §1
[19] = tested on: SNB-19; test: Growth inhibition of human SNB19 cells after 48 hrs by sulforhodamine B assay; assay type: functional; conditions: SNB-19, 48 h; method in brief: as §2
[20] = tested on: SNB-75; test: Growth inhibition of human SNB75 cells after 48 hrs by sulforhodamine B assay; assay type: functional; conditions: SNB-75, 48 h; method in brief: as §2
[21] = tested on: U-251; test: Growth inhibition of human U251 cells after 48 hrs by sulforhodamine B assay; assay type: functional; conditions: U-251, 48 h; method in brief: as §2
[22] = tested on: LOX IMVI; test: Growth inhibition of human LOXIMVI cells after 48 hrs by sulforhodamine B assay; assay type: functional; method in brief: as §1
[23] = tested on: Malme-3M; test: Growth inhibition of human MALME-3M cells after 48 hrs by sulforhodamine B assay; assay type: functional; method in brief: as §1
[24] = tested on: M14; test: Growth inhibition of human M14 cells after 48 hrs by sulforhodamine B assay; assay type: functional; conditions: M14, 48 h; method in brief: as §1
[25] = tested on: SK-MEL-2; test: Growth inhibition of human SK-MEL-2 cells after 48 hrs by sulforhodamine B assay; assay type: functional; conditions: SK-MEL-2, 48 h; method in brief: as §1
[26] = tested on: UACC-257; test: Growth inhibition of human UACC257 cells after 48 hrs by sulforhodamine B assay; assay type: functional; conditions: UACC-257, 48 h; method in brief: as §2
[27] = tested on: UACC-62; test: Growth inhibition of human UACC62 cells after 48 hrs by sulforhodamine B assay; assay type: functional; conditions: UACC-62, 48 h; method in brief: as §2
[28] = tested on: OVCAR-3; test: Growth inhibition of human OVCAR-3 cells after 48 hrs by sulforhodamine B assay; assay type: functional; conditions: OVCAR-3, 48 h; method in brief: as §1
[29] = tested on: OVCAR-4; test: Growth inhibition of human OVCAR4 cells after 48 hrs by sulforhodamine B assay; assay type: functional; conditions: OVCAR-4, 48 h; method in brief: as §1
[30] = tested on: OVCAR-8; test: Growth inhibition of human OVCAR8 cells after 48 hrs by sulforhodamine B assay; assay type: functional; conditions: OVCAR-8, 48 h; method in brief: as §1
[31] = tested on: SK-OV-3; test: Growth inhibition of human SKOV3 cells after 48 hrs by sulforhodamine B assay; assay type: functional; conditions: SK-OV-3, 48 h; method in brief: as §1
[32] = tested on: A498; test: Growth inhibition of human A498 cells after 48 hrs by sulforhodamine B assay; assay type: functional; conditions: A498, 48 h; method in brief: as §1
[33] = tested on: ACHN; test: Growth inhibition of human ACHN cells after 48 hrs by sulforhodamine B assay; assay type: functional; method in brief: as §1
[34] = tested on: RXF 393; test: Growth inhibition of human RXF393 cells after 48 hrs by sulforhodamine B assay; assay type: functional; conditions: RXF 393, 48 h; method in brief: as §1
[35] = tested on: TK-10; test: Growth inhibition of human TK10 cells after 48 hrs by sulforhodamine B assay; assay type: functional; conditions: TK-10, 48 h; method in brief: as §2
[36] = tested on: NCI/ADR-RES; test: Growth inhibition of human NCI/ADR-RES cells after 48 hrs by sulforhodamine B assay; assay type: functional; method in brief: as §1
[37] = tested on: MDA-MB-231; test: Growth inhibition of human MDA-MB-231 cells after 48 hrs by sulforhodamine B assay; assay type: functional; conditions: MDA-MB-231, 48 h; method in brief: as §1
[38] = Growth inhibition of human Hs 578T cells after 48 hrs by sulforhodamine B assay; assay type: functional; method in brief: as §1
[39] = tested on: MDA-MB-435; test: Growth inhibition of human MDA-MB-435 cells after 48 hrs by sulforhodamine B assay; assay type: functional; conditions: MDA-MB-435, 48 h; method in brief: as §1
[40] = tested on: BT-549; test: Growth inhibition of human BT549 cells after 48 hrs by sulforhodamine B assay; assay type: functional; conditions: BT-549, 48 h; method in brief: as §1
[41] = tested on: T47D; test: Growth inhibition of human T47D cells after 48 hrs by sulforhodamine B assay; assay type: functional; method in brief: as §2

`O=C(c1ccc(Cl)cc1Cl)N1CCN(C(=O)c2ccc(Cl)cc2Cl)C1=S` gave an IC50 [1] of 39 µM, a GI50 [2] of 16.6 µM and a GI50 [3] of 20.5 µM. For the same molecule, the GI50 [4] was 12.9 µM, the GI50 [5] was 20.1 µM and the GI50 [6] was 7.8 µM. The GI50 [7] was 40.9 µM, the GI50 [8] was 19.8 µM and the GI50 [9] was 18.1 µM. The GI50 [10] was 35.4 µM, the GI50 [11] was 21 µM and the GI50 [12] was 23.5 µM. It also gave a GI50 [13] of 22.1 µM, a GI50 [14] of 20.4 µM and a GI50 [15] of 28.2 µM. It also gave a GI50 [16] of 24.5 µM, a GI50 [17] of 22.9 µM and a GI50 [18] of 27.2 µM. The GI50 [19] was 24.9 µM, the GI50 [20] was 22.3 µM and the GI50 [21] was 17.8 µM. It also gave a GI50 [22] of 17.1 µM, a GI50 [23] of 25.4 µM and a GI50 [24] of 16.3 µM. It also gave a GI50 [25] of 18.4 µM, a GI50 [26] of 28.2 µM and a GI50 [27] of 17.3 µM. The GI50 [28] was 19.7 µM, the GI50 [29] was 25.8 µM and the GI50 [30] was 22.1 µM. It also gave a GI50 [31] of 22.8 µM, a GI50 [32] of 16.1 µM and a GI50 [33] of 21.3 µM. It also gave a GI50 [34] of 18.5 µM, a GI50 [35] of 36.3 µM and a GI50 [36] of 24.8 µM. The GI50 [37] was 19.1 µM, the GI50 [38] was 41 µM and the GI50 [39] was 16.4 µM. It also gave a GI50 [40] of 21.1 µM and a GI50 [41] of 19.5 µM.

From ChEMBL document CHEMBL1138555, “N-acylated and N,N'-diacylated imidazolidine-2-thione derivatives and N,N'-diacylated tetrahydropyrimidine-2(1H)-thione analogues: synthesis and antiproliferative activity” (Eur J Med Chem, 2009)
